Measurements from different studies.
Target: Protein kinase C eta type (PRKCH, Homo sapiens, UniProt P24723)

For `N[C@H]1CCN(c2nccc(-c3cnn4ncccc34)n2)C1`, the remaining binding was 88% (binding; 1 µM).
The remaining binding of `CCCCN(CCCC)C(=O)CN1C[C@H](c2cc(OC)c3c(c2)OCO3)[C@@H](C(=O)O)[C@@H]1CC(C)(C)CCC` is reported as 100% (cell-free assay; competition with immobilised ligand; 1 µM).
With `CN(c1nccc(-c2cnn3ncccc23)n1)C1CC1` the remaining binding was 100% (binding; 1 µM).
The remaining binding of `O=C(c1ccc(Nc2ncc(Cl)c(-c3cc4ccccc4s3)n2)cc1)N1CCC(N2CCCC2)CC1` is reported as 12% (binding; competition with immobilised ligand; 1 µM).
`COc1ncc2cc3ccccc3nc2c1C#N` has a remaining binding of 90% (cell-free assay; competition with immobilised ligand; 5 µM).
`O=C(c1ccc(Nc2ncc(Cl)c(-c3ccc(Cl)s3)n2)cc1)N1CCC(N2CCCC2)CC1` gave a remaining binding of 46% (binding; competition with immobilised ligand; 1 µM).
`O=C(NCC1CCOCC1)c1n[nH]cc1NC(=O)c1c(F)cccc1F` gave a remaining binding of 92% (binding; competition with immobilised ligand; 1 µM).
`c1cnn2ncc(-c3ccnc(N4CCC45COC5)n3)c2c1` gave a remaining binding of 88% (binding; 1 µM).
The remaining binding of `Nc1ncc2c(n1)-c1c([nH]c3ccc(C#CC4CC4)cc13)CCCC2` is reported as 100% (binding; competition with immobilised ligand; 1 µM).
With `O=C(Nc1cnc(Oc2ccc(F)cc2)nc1)N1CCc2ncccc2[C@@H]1c1ccc(F)cc1` the remaining binding was 76% (cell-free assay; competition with immobilised ligand; 1 µM).
`CNC(=O)[C@@H]1CC[C@@H](n2c(-c3ccc4cnccc4c3)nc3ccc(C(=O)NCc4cccc(C(N)=O)c4)cc32)C1` has a remaining binding of 100% (binding; competition with immobilised ligand; 1 µM).
With `Cc1cnc(Nc2ccc(C(=O)N3CCC(N4CCCC4)CC3)cc2)nc1-c1cc2ccccc2s1` the remaining binding was 15% (binding; competition with immobilised ligand; 1 µM).
`CN(CCCC(F)(F)F)c1nccc(-c2cnn3ncccc23)n1` has a remaining binding of 89% (binding; 1 µM).
The remaining binding of `C[C@H](c1ccnc(Nc2nc3ccc(-c4cc(N(C)C)ncn4)cc3[nH]2)c1)N1CCN(C(=O)CC(F)(F)F)CC1` is reported as 84% (cell-free assay; competition with immobilised ligand; 0.1 µM).
`CC1CCCN1c1nccc(-c2cnn3ncccc23)n1` (stereo not shown) has a remaining binding of 100% (binding; 1 µM).
`CCN1CCN(Cc2ccc(C(=O)Nc3ccc(C)c(Oc4ccc5c(c4)CC(=O)N5)c3)cc2C(F)(F)F)CC1` has a remaining binding of 100% (binding; competition with immobilised ligand; 1 µM).
With `CCCOc1ccc([C@@H]2[C@@H](C(=O)O)[C@H](c3ccc4c(c3)OCO4)CN2CC(=O)Nc2c(CC)cccc2CC)cc1` the remaining binding was 100% (cell-free assay; competition with immobilised ligand; 1 µM).
`CN(C)c1nccc(-c2cnc3ncccn23)n1` gave a remaining binding of 100% (binding; 1 µM).
With `CC(=O)Nc1c(C(C)=O)c(=O)n(C)c2nc(-c3ccc(Cl)cc3Cl)c(-c3ccc(Cl)cc3)cc12` the remaining binding was 100% (cell-free assay; competition with immobilised ligand; 1 µM).
For `c1cncc(-c2cccc(Nc3nccc(NC4CCCCC4)n3)c2)c1`, the remaining binding was 73% (binding; competition with immobilised ligand; 10 µM).
`CN(C)c1nccc(-c2cnn3ncccc23)n1` has a remaining binding of 100% (binding; 1 µM).
The remaining binding of `CN(C)CC#Cc1ccc(OCCCc2sc(N3CCc4cccc(C(=O)Nc5nc6ccccc6s5)c4C3)nc2C(=O)O)c(F)c1` is reported as 74% (cell-free assay; competition with immobilised ligand; 1 µM).
